Test results taken from ChEMBL document CHEMBL4428039, “Anticancer properties of new synthetic hybrid molecules combining naphtho[2,3-b]furan-4,9-dione or benzo[f]indole-4,9-dione motif with phosphonate subunit” (Eur J Med Chem, 2016).
Active and inactive are the calls of the source. No cut-off for these calls is given here.

Key:
MCF7 [1] = assay: Cytotoxicity against human MCF7 cells assessed as inhibition of metabolic activity after 48 hrs by MTT assay; format: functional, cell-based; conditions: MCF7, 48 h
Summary of the method: (§1)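 Exponentially growing cells seeded in 96-well plates and grown 24 h. Compounds in DMSO, diluted in medium (final DMSO <0.1%), added at 10^-7 to 10^-3 M for 48 h. MTT (5 mg/mL in PBS) then added for 2 h. Formazan dissolved in DMSO and read at 560 nm against untreated cells. IC50 taken from concentration–response curves; mean ± SD of ≥3 experiments.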

HL-60 [2] = assay: Cytotoxicity against human HL60 cells assessed as inhibition of metabolic activity after 48 hrs by MTT assay; format: functional, cell-based; conditions: HL-60, 48 h; summary of the method: as §1
NALM-6 = assay: Cytotoxicity against human NALM6 cells assessed as inhibition of metabolic activity after 48 hrs by MTT assay; format: functional, cell-based; conditions: NALM-6, 48 h; summary of the method: as §1
HUVEC = assay: Cytotoxicity against HUVEC assessed as inhibition of metabolic activity after 48 hrs by MTT assay; format: ADME, cell-based; conditions: Homo sapiens; summary of the method: as §1
MCF-10A = assay: Cytotoxicity against human MCF10A cells assessed as inhibition of metabolic activity after 48 hrs by MTT assay; format: ADME, cell-based; summary of the method: as §1
[3] = Selectivity index, ratio of IC50 for human MCF10A cells to IC50 for human MCF7 cells; format: toxicity; conditions: MCF10A cells versus MCF7 cells, read-out: Ratio IC50
HL-60 [4] = assay: Induction of apoptosis in human HL60 cells assessed as necrotic cells at 7.27 +/- 0.08 uM after 24 hrs by Annexin V-APC/propidium iodide staining based flow cytometry (reference value: 0.1%); format: functional
MCF7 [5] = assay: Induction of apoptosis in human MCF7 cells assessed as viable cells at 3.4 +/- 0.15 uM after 24 hrs by Annexin V-APC/propidium iodide staining based flow cytometry (reference value: 86.1%); format: functional
MCF7 [6] = assay: Induction of transmembrane potential depolarization in human MCF7 cells at 3.4 +/- 0.15 uM after 24 hrs by JC-10 staining based flow cytometry (reference value: 18.2%); format: functional
MCF7 [7] = assay: Inhibition of cell proliferation in human MCF7 cells assessed as reduction in BrdU incorporation at 3.4 +/- 0.15 uM after 24 hrs by DAPI staining based flow cytometry relative to control; format: functional
MCF7 [8] = assay: Induction of apoptosis in human MCF7 cells assessed as early apoptotic cells at 3.4 +/- 0.15 uM after 24 hrs by Annexin V-APC/propidium iodide staining based flow cytometry (reference value: 5.9%); format: functional
MCF7 [9] = assay: Induction of apoptosis in human MCF7 cells assessed as late apoptotic cells at 3.4 +/- 0.15 uM after 24 hrs by Annexin V-APC/propidium iodide staining based flow cytometry (reference value: 6.1%); format: functional
HL-60 [10] = assay: Induction of DNA damage in human HL60 cells assessed as increase in H2AX phosphorylation at S139 residue at 7.27 +/- 0.08 uM after 24 hrs by DAPI staining based flow cytometry relative to control; format: functional
HL-60 [11] = assay: Induction of apoptosis in human HL60 cells assessed as increase in cleaved PARP positive cells at 7.27 +/- 0.08 uM after 24 hrs by DAPI staining based flow cytometry (reference value: 1.2 +/- 0.2%); format: functional
HL-60 [12] = assay: Induction of transmembrane potential depolarization in human HL60 cells at 7.27 +/- 0.08 uM after 24 hrs by JC-10 staining based flow cytometry (reference value: 15.9%); format: functional
HL-60 [13] = assay: Cell cycle arrest in human HL60 cells assessed as accumulation at G0/G1 phase at 7.27 +/- 0.08 uM after 24 hrs by DAPI staining based flow cytometry (reference value: 39.5%); format: functional
HL-60 [14] = assay: Induction of ROS generation in human HL60 cells at 7.27 +/- 0.08 uM after 24 hrs by Cellrox Green staining based flow cytometry relative to control; format: functional
MCF7 [15] = assay: Cell cycle arrest in human MCF7 cells assessed as accumulation at G0/G1 phase at 3.4 +/- 0.15 uM after 24 hrs by DAPI staining based flow cytometry (reference value: 55%); format: functional
MCF7 [16] = assay: Induction of apoptosis in human MCF7 cells assessed as necrotic cells at 3.4 +/- 0.15 uM after 24 hrs by Annexin V-APC/propidium iodide staining based flow cytometry (reference value: 1.9%); format: functional
HL-60 [17] = assay: Cell cycle arrest in human HL60 cells assessed as accumulation at S phase at 7.27 +/- 0.08 uM after 24 hrs by DAPI staining based flow cytometry (reference value: 26.1%); format: functional
MCF7 [18] = assay: Induction of ROS generation in human MCF7 cells at 3.4 +/- 0.15 uM after 24 hrs by Cellrox Green staining based flow cytometry relative to control; format: functional
HL-60 [19] = assay: Inhibition of cell proliferation in human HL60 cells assessed as reduction in BrdU incorporation at 7.27 +/- 0.08 uM after 24 hrs by DAPI staining based flow cytometry relative to control; format: functional
MCF7 [20] = assay: Induction of apoptosis in human MCF7 cells assessed as increase in cleaved PARP positive cells at 3.4 +/- 0.15 uM after 24 hrs by DAPI staining based flow cytometry relative to control; format: functional, cell-based
MCF7 [21] = assay: Cell cycle arrest in human MCF7 cells assessed as accumulation at S phase at 3.4 +/- 0.15 uM after 24 hrs by DAPI staining based flow cytometry (reference value: 22%); format: functional
MCF7 [22] = assay: Cytotoxicity against human MCF7 cells assessed as inhibition of metabolic activity after 24 hrs by MTT assay; format: functional, cell-based; conditions: MCF7, 24 h
Summary of the method: (§2)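 MTT assay on HL-60 or MCF-7 cells seeded and grown 24 h, then treated 24 h over 10^-7 to 10^-3 M (final DMSO <0.1%). MTT (5 mg/mL in PBS) added for 2 h. Formazan dissolved in DMSO and read at 560 nm against untreated cells. IC50 derived from concentration–response curves of ≥3 experiments.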

HL-60 [23] = assay: Cytotoxicity against human HL60 cells assessed as inhibition of metabolic activity after 24 hrs by MTT assay; format: functional, cell-based; conditions: HL-60, 24 h; summary of the method: as §2
MCF7 [24] = assay: Cell cycle arrest in human MCF7 cells assessed as accumulation at G2/M phase at 3.4 +/- 0.15 uM after 24 hrs by DAPI staining based flow cytometry (reference value: 23%); format: functional
HL-60 [25] = assay: Cell cycle arrest in human HL60 cells assessed as accumulation at G2/M phase at 7.27 +/- 0.08 uM after 24 hrs by DAPI staining based flow cytometry (reference value: 31.2%); format: functional
HL-60 [26] = assay: Cell cycle arrest in human HL60 cells assessed as accumulation at subG0/G1 phase at 7.27 +/- 0.08 uM after 24 hrs by DAPI staining based flow cytometry (reference value: 3.1%); format: functional
HL-60 [27] = assay: Induction of apoptosis in human HL60 cells assessed as late apoptotic cells at 7.27 +/- 0.08 uM after 24 hrs by Annexin V-APC/propidium iodide staining based flow cytometry (reference value: 2.7%); format: functional
MCF7 [28] = assay: Induction of DNA damage in human MCF7 cells assessed as increase in H2AX phosphorylation at S139 residue at 3.4 +/- 0.15 uM after 24 hrs by DAPI staining based flow cytometry relative to control; format: functional
HL-60 [29] = assay: Induction of apoptosis in human HL60 cells assessed as early apoptotic cells at 7.27 +/- 0.08 uM after 24 hrs by Annexin V-APC/propidium iodide staining based flow cytometry (reference value: 3.4%); format: functional
MCF7 [30] = assay: Induction of ROS generation in human MCF7 cells at 200 uM after 1 hr by Cellrox Green staining based flow cytometry; format: functional, cell-based
Summary of the method: (§3)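 Positive-control ROS measurement in HL-60 and MCF-7 cells: menadione 200 µM for 1 h. Cells then stained with 5 µM CellROX Green for 30 min at 37 °C and analysed by flow cytometry. 3–4 independent experiments in triplicate, mean ± SEM.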

HL-60 [31] = assay: Induction of ROS generation in human HL60 cells at 200 uM after 1 hr by Cellrox Green staining based flow cytometry; format: functional, cell-based; summary of the method: as §3

Structure (SMILES): CCOP(=O)(O)c1c(-c2ccccc2Cl)oc2c1C(=O)c1ccccc1C2=O
- IC50 (MCF7 [1]): 150 µM
- IC50 (HL-60 [2]): 487 µM
- IC50 (NALM-6): 479 µM

Structure (SMILES): CCOP(=O)(OCC)c1c(-c2cc(F)c(Cl)nc2Cl)oc2c1C(=O)c1ccccc1C2=O
- IC50 (MCF7 [1]): 2.85 µM
- IC50 (HL-60 [2]): 5.94 µM
- IC50 (HUVEC): 4.85 µM
- IC50 (MCF-10A): 9.79 µM
- IC50 (NALM-6): 5.32 µM
- selectivity ratio [3]: 4

Structure (SMILES): COc1cccc2c1C(=O)c1c(O)c3c(c(O)c1C2=O)C[C@@](O)(C(=O)CO)C[C@@H]3O[C@H]1C[C@H](N)[C@H](O)[C@H](C)O1 [DOXORUBICIN]
- IC50 (HL-60 [2]): 0.11 µM
- IC50 (HUVEC): 1.4 µM
- IC50 (MCF-10A): 1.2 µM

Structure (SMILES): CCOP(=O)(OCC)c1c2c(n(C)c1O)C(=O)c1ccccc1C2=O
- IC50 (MCF7 [1]): 50 µM
- IC50 (HL-60 [2]): 59.7 µM
- IC50 (NALM-6): 61.7 µM

Structure (SMILES): CCOP(=O)(OCC)c1c(-c2cccnc2Cl)oc2c1C(=O)c1ccccc1C2=O
- IC50 (MCF7 [1]): 2.55 µM
- IC50 (HL-60 [2]): 8.66 µM
- IC50 (NALM-6): 6.65 µM

Structure (SMILES): CCCCCCn1c(O)c(P(=O)(OCC)OCC)c2c1C(=O)c1ccccc1C2=O
- IC50 (MCF7 [1]): 19.5 µM
- IC50 (HL-60 [2]): 30.7 µM
- IC50 (NALM-6): 44.3 µM

Structure (SMILES): CCOP(=O)(OCC)c1c(-c2ccc(Cl)cc2Cl)oc2c1C(=O)c1ccccc1C2=O
- IC50 (MCF7 [1]): 2.9 µM
- IC50 (HL-60 [2]): 5.44 µM
- IC50 (HUVEC): 4.06 µM
- IC50 (MCF-10A): 11.3 µM
- IC50 (NALM-6): 4.82 µM
- selectivity ratio [3]: 4

Structure (SMILES): CCOP(=O)(OCC)c1c(C)oc2c1C(=O)c1ccccc1C2=O
- IC50 (MCF7 [1]): 5.7 µM
- IC50 (HL-60 [2]): 8.13 µM
- IC50 (NALM-6): 5.85 µM

Structure (SMILES): CCOP(=O)(OCC)c1c2c(n(Cc3ccccc3Cl)c1O)C(=O)c1ccccc1C2=O
- IC50 (MCF7 [1]): 65 µM
- IC50 (HL-60 [2]): 42.4 µM
- IC50 (NALM-6): 60.1 µM

Structure (SMILES): CCOP(=O)(OCC)c1c2c(n(C3CC3)c1O)C(=O)c1ccccc1C2=O
- IC50 (MCF7 [1]): 102 µM
- IC50 (HL-60 [2]): 65 µM
- IC50 (NALM-6): 51.3 µM

Structure (SMILES): CCOP(=O)(OCC)c1c(-c2ccccc2Cl)oc2c1C(=O)c1ccccc1C2=O
- Activity (HL-60 [4]): 2.7%
- Activity (MCF7 [5]): 72.4%
- IC50 (MCF7 [1]): 2.34 µM
- Activity (MCF7 [6]): 50 - 50.1%
- inhibition (INH) (MCF7 [7]): 34%
- Activity (MCF7 [8]): 3%
- Activity (MCF7 [9]): 19%
- Activity (HL-60 [10]): 40.7%
- Activity (HL-60 [11]): <=82.8%
- Activity (HL-60 [12]): 44%
- Activity (HL-60 [13]): 33.5%
- fold change (FC) (HL-60 [14]): 10
- IC50 (HL-60 [2]): 6.35 µM
- Activity (MCF7 [15]): 62%
- Activity (MCF7 [16]): 5.6%
- Activity (HL-60 [17]): 36.1%
- IC50 (HUVEC): 3.73 µM
- fold change (FC) (MCF7 [18]): 10
- IC50 (MCF-10A): 10 µM
- inhibition (INH) (HL-60 [19]): 91%
- Activity (MCF7 [20]): inactive
- Activity (MCF7 [21]): 22.4%
- IC50 (MCF7 [22]): 3.4 µM
- IC50 (HL-60 [23]): 7.27 µM
- IC50 (NALM-6): 5.07 µM
- Activity (MCF7 [24]): 16.4%
- Activity (HL-60 [25]): 26.1%
- Activity (HL-60 [26]): 8.2%
- Activity (HL-60 [27]): 27.8%
- Activity (MCF7 [28]): 11.03%
- Activity (HL-60 [29]): 4.8%
- selectivity ratio [3]: 4

Structure (SMILES): CCCn1c(O)c(P(=O)(OCC)OCC)c2c1C(=O)c1ccccc1C2=O
- IC50 (MCF7 [1]): 43.9 µM
- IC50 (HL-60 [2]): 56.2 µM
- IC50 (NALM-6): 60 µM

Structure (SMILES): CCOP(=O)(OCC)c1c(-c2ccccc2)oc2c1C(=O)c1ccccc1C2=O
- IC50 (MCF7 [1]): 2.4 µM
- IC50 (HL-60 [2]): 6.01 µM
- IC50 (NALM-6): 6.06 µM

Structure (SMILES): CC1=CC(=O)c2ccccc2C1=O
- Activity (MCF7 [30]): Active
- Activity (HL-60 [31]): Active
